Measurements published in ChEMBL document CHEMBL4138242, “Synthesis and antibacterial evaluation of novel cationic chalcone derivatives possessing broad spectrum antibacterial activity” (Eur J Med Chem, 2018).
Calls of active or inactive are those of the source. The calls are words filed in the database; no cut-off is given here.

Assays:
Escherichia coli [1] = test: Antibacterial activity against drug-resistant NDM1 producing Escherichia coli clinical isolate Ecl-14-58 after 16 to 20 hrs by broth microdilution method; format: functional
Outline: (§1)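 CLSI broth microdilution in Mueller-Hinton broth. A 4-6 h culture was diluted to about 10⁶ CFU/mL and mixed 1:1 with compound dilutions prepared at 256 to 0.5 µg/mL from aqueous stocks. Plates were incubated at 37 °C for 16-20 h and read visually for MIC. Each concentration was run in duplicate, and the experiment was repeated at least twice. Vancomycin and meropenem were comparators.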

Escherichia coli [2] = test: Antibacterial activity against drug-resistant NDM1 producing Escherichia coli clinical isolate EA-14-61 after 16 to 20 hrs by broth microdilution method; format: functional; outline: as §1
Enterococcus faecalis = test: Antibacterial activity against Enterococcus faecalis ATCC 29212 after 16 to 20 hrs by broth microdilution method; format: functional
Outline: (§2)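 Broth microdilution per CLSI. Bacteria grown 4-6 h (about 10⁸ CFU/mL), then diluted to about 10⁶ CFU/mL. Medium: Mueller-Hinton broth, except Luria-Bertani broth for E. coli. Compounds in sterile water, twofold series 256-0.5 µg/mL, mixed 1:1 with inoculum, 37 °C for 16-20 h. MIC is the lowest concentration without visible growth. Duplicate wells; experiment repeated at least twice.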

Klebsiella pneumoniae [3] = test: Antibacterial activity against drug-resistant carbapenemase producing Klebsiella pneumoniae clinical isolate KP-14-4 after 16 to 20 hrs by broth microdilution method; format: functional; outline: as §1
Klebsiella pneumoniae [4] = test: Antibacterial activity against drug-resistant carbapenemase producing Klebsiella pneumoniae clinical isolate KP-14-1 after 16 to 20 hrs by broth microdilution method; format: functional; outline: as §1
Escherichia coli [5] = test: Induction of inner membrane permeabilization in Escherichia coli ATCC 25922 at 10 to 20 ug/ml measured every 2 mins for 12 mins by propidium iodide staining-based fluorescence assay; format: functional, organism-based
Outline: (§3)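 Mid-log cells (~10⁸ CFU/mL) were suspended in PBS (S. aureus) or HEPES/glucose/KCl (E. coli). They were preincubated with propidium iodide for 30 min (S. aureus) or 40 min (E. coli), and baseline fluorescence was read for 8 min. Compound was added to 20 µg/mL final, and fluorescence (ex 535/em 617 nm) was read every 2 min for 12 min.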

Klebsiella pneumoniae [6] = test: Antibacterial activity against drug-resistant carbapenemase producing Klebsiella pneumoniae clinical isolate KP-13-54 after 16 to 20 hrs by broth microdilution method; format: functional; outline: as §1
Klebsiella pneumoniae [7] = test: Antibacterial activity against drug-resistant carbapenemase producing Klebsiella pneumoniae clinical isolate KP-14-18 after 16 to 20 hrs by broth microdilution method; format: functional; outline: as §1
Escherichia coli [8] = test: Antibacterial activity against drug-resistant NDM1 producing Escherichia coli clinical isolate SM-15-84 after 16 to 20 hrs by broth microdilution method; format: functional; outline: as §1
Staphylococcus aureus [9] = test: Antibacterial activity against methicillin-resistant Staphylococcus aureus clinical isolate 1-may after 16 to 20 hrs by broth microdilution method; format: functional; outline: as §1
Klebsiella pneumoniae [10] = test: Antibacterial activity against drug-resistant carbapenemase producing Klebsiella pneumoniae clinical isolate KP-14-5 after 16 to 20 hrs by broth microdilution method; format: functional; outline: as §1
Escherichia coli [11] = test: Antibacterial activity against drug-resistant NDM1 producing Escherichia coli clinical isolate 1460 after 16 to 20 hrs by broth microdilution method; format: functional; outline: as §1
Staphylococcus aureus [12] = test: Antibacterial activity against methicillin-resistant Staphylococcus aureus clinical isolate 20131012632sau after 16 to 20 hrs by broth microdilution method; format: functional; outline: as §1
Escherichia coli [13] = test: Antibacterial activity against drug-resistant NDM1 producing Escherichia coli clinical isolate KP-13-58 after 16 to 20 hrs by broth microdilution method; format: functional; outline: as §1
Staphylococcus aureus [14] = test: Antibacterial activity against methicillin-resistant Staphylococcus aureus clinical isolate 1207007 after 16 to 20 hrs by broth microdilution method; format: functional; outline: as §1
Staphylococcus aureus [15] = test: Induction of inner membrane permeabilization in Staphylococcus aureus ATCC 29213 at 10 to 20 ug/ml measured every 2 mins for 12 mins by propidium iodide staining-based fluorescence assay; format: functional, organism-based; outline: as §3
Escherichia coli [16] = test: Induction of cytoplasmic membrane depolarization in Escherichia coli ATCC 25922 at 10 to 20 ug/ml measured every 2 mins for 12 mins by DiSC35 dye-based fluorescence assay; format: functional, organism-based
Outline: (§4)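 Mid-log cells (~10⁸ CFU/mL) were suspended in PBS (S. aureus) or HEPES/glucose/KCl with EDTA (E. coli). They were preloaded with DiSC3(5) for 30 min (S. aureus) or 40 min (E. coli), and baseline fluorescence was read for 8 min. Compound was added to 20 µg/mL final, and fluorescence (ex 622/em 670 nm) was read every 2 min for 12 min. Water served as control.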

Klebsiella pneumoniae [17] = test: Antibacterial activity against drug-resistant carbapenemase producing Klebsiella pneumoniae clinical isolate KP-13-45 after 16 to 20 hrs by broth microdilution method; format: functional; outline: as §1
Staphylococcus aureus [18] = test: Antibacterial activity against methicillin-resistant Staphylococcus aureus clinical isolate 1105183 cono7 after 16 to 20 hrs by broth microdilution method; format: functional; outline: as §1
Escherichia coli [19] = test: Antibacterial activity against drug-resistant NDM1 producing Escherichia coli clinical isolate CF-15-61 after 16 to 20 hrs by broth microdilution method; format: functional; outline: as §1
Escherichia coli [20] = test: Antibacterial activity against drug-resistant NDM1 producing Escherichia coli clinical isolate EC-13-49 after 16 to 20 hrs by broth microdilution method; format: functional; outline: as §1
Staphylococcus aureus [21] = test: Antibacterial activity against methicillin-resistant Staphylococcus aureus clinical isolate 0906202 after 16 to 20 hrs by broth microdilution method; format: functional; outline: as §1
Escherichia coli [22] = test: Antibacterial activity against drug-resistant NDM1 producing Escherichia coli clinical isolate EC-14-54 after 16 to 20 hrs by broth microdilution method; format: functional; outline: as §1
Staphylococcus aureus [23] = test: Antibacterial activity against methicillin-resistant Staphylococcus aureus clinical isolate 1208143 after 16 to 20 hrs by broth microdilution method; format: functional; outline: as §1
Escherichia coli [24] = test: Antibacterial activity against Escherichia coli ATCC 25922 after 16 to 20 hrs by broth microdilution method; format: functional; outline: as §2
[25] = Hemolytic activity in sheep RBC after 1 hr; format: ADME, cell-based, Ovis aries, Erythrocyte; details: sheep red blood cells (erythrocytes)
Outline: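 Sheep red blood cells (150 µL suspension) mixed with 50 µL of compound dilutions (5120-10 µg/mL), 1 h at 37 °C, then centrifuged. Supernatant read at 540 nm. Percent hemolysis calculated relative to RBC-only control (0%) and 0.1% Triton X-100 (100%).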

Klebsiella pneumoniae [26] = test: Antibacterial activity against drug-resistant carbapenemase producing Klebsiella pneumoniae clinical isolate KP-13-55 after 16 to 20 hrs by broth microdilution method; format: functional; outline: as §1
Staphylococcus aureus [27] = test: Induction of cytoplasmic membrane depolarization in Staphylococcus aureus ATCC 29213 at 10 to 20 ug/ml measured every 2 mins for 12 mins by DiSC35 dye-based fluorescence assay; format: functional, organism-based; outline: as §4
Staphylococcus aureus [28] = test: Antibacterial activity against methicillin-resistant Staphylococcus aureus clinical isolate 1104060 after 16 to 20 hrs by broth microdilution method; format: functional; outline: as §1
Staphylococcus aureus [29] = test: Antibacterial activity against Staphylococcus aureus ATCC 29213 after 16 to 20 hrs by broth microdilution method; format: functional; outline: as §2
Klebsiella pneumoniae [30] = test: Antibacterial activity against drug-resistant carbapenemase producing Klebsiella pneumoniae clinical isolate KP-14-2 after 16 to 20 hrs by broth microdilution method; format: functional; outline: as §1
Klebsiella pneumoniae [31] = test: Antibacterial activity against drug-resistant carbapenemase producing Klebsiella pneumoniae clinical isolate KP-14-8 after 16 to 20 hrs by broth microdilution method; format: functional; outline: as §1
Klebsiella pneumoniae [32] = test: Antibacterial activity against drug-resistant carbapenemase producing Klebsiella pneumoniae clinical isolate KP-14-3 after 16 to 20 hrs by broth microdilution method; format: functional; outline: as §1
Escherichia coli [33] = test: Antibacterial activity against drug-resistant NDM1 producing Escherichia coli clinical isolate Ecl-14-56 after 16 to 20 hrs by broth microdilution method; format: functional; outline: as §1
Klebsiella pneumoniae [34] = test: Antibacterial activity against drug-resistant carbapenemase producing Klebsiella pneumoniae clinical isolate EC-13-23 after 16 to 20 hrs by broth microdilution method; format: functional; outline: as §1
Klebsiella pneumoniae [35] = test: Antibacterial activity against drug-resistant carbapenemase producing Klebsiella pneumoniae clinical isolate KP-14-45 after 16 to 20 hrs by broth microdilution method; format: functional; outline: as §1
Escherichia coli [36] = test: Antibacterial activity against drug-resistant NDM1 producing Escherichia coli clinical isolate Ecl-13-62 after 16 to 20 hrs by broth microdilution method; format: functional; outline: as §1
Staphylococcus aureus [37] = test: Antibacterial activity against methicillin-resistant Staphylococcus aureus clinical isolate 0831010 after 16 to 20 hrs by broth microdilution method; format: functional; outline: as §1
Escherichia coli [38] = test: Antibacterial activity against drug-resistant NDM1 producing Escherichia coli clinical isolate Ecl-14-59 after 16 to 20 hrs by broth microdilution method; format: functional; outline: as §1
Salmonella enterica = test: Antibacterial activity against Salmonella enterica ATCC 13076 after 16 to 20 hrs by broth microdilution method; format: functional; outline: as §2
Staphylococcus aureus [39] = test: Antibacterial activity against methicillin-resistant Staphylococcus aureus clinical isolate 20130911034sau after 16 to 20 hrs by broth microdilution method; format: functional; outline: as §1
Escherichia coli [40] = test: Antibacterial activity against drug-resistant NDM1 producing Escherichia coli clinical isolate CF-13-61 after 16 to 20 hrs by broth microdilution method; format: functional; outline: as §1

CCCCCCCC[N+](C)(C)CC(=O)Nc1ccc(C(=O)/C=C/c2ccc(F)cc2F)cc1.[Cl-]
MIC (Escherichia coli [1]): 4 µg/mL | MIC (Escherichia coli [2]): 4 µg/mL | MIC (Enterococcus faecalis): 2 µg/mL | MIC (Klebsiella pneumoniae [3]): 4 µg/mL | MIC (Klebsiella pneumoniae [4]): 8 µg/mL | Activity (Escherichia coli [5]): Active | MIC (Klebsiella pneumoniae [6]): 4 µg/mL | MIC (Klebsiella pneumoniae [7]): 8 µg/mL | MIC (Escherichia coli [8]): 16 µg/mL | MIC (Staphylococcus aureus [9]): 1 µg/mL | MIC (Klebsiella pneumoniae [10]): 4 µg/mL | MIC (Escherichia coli [11]): 4 µg/mL | MIC (Staphylococcus aureus [12]): 4 µg/mL | MIC (Escherichia coli [13]): 2 µg/mL | MIC (Staphylococcus aureus [14]): 0.5 µg/mL | Activity (Staphylococcus aureus [15]): Active | Activity (Escherichia coli [16]): Active | MIC (Klebsiella pneumoniae [17]): 8 µg/mL | MIC (Staphylococcus aureus [18]): 1 µg/mL | MIC (Escherichia coli [19]): 4 µg/mL | MIC (Escherichia coli [20]): 4 µg/mL | MIC (Staphylococcus aureus [21]): 4 µg/mL | MIC (Escherichia coli [22]): 8 µg/mL | MIC (Staphylococcus aureus [23]): 2 µg/mL | MIC (Escherichia coli [24]): 4 µg/mL | HC50 at 1 h [25]: 54 µg/mL | MIC (Klebsiella pneumoniae [26]): 8 µg/mL | Activity (Staphylococcus aureus [27]): Active | MIC (Staphylococcus aureus [28]): 8 µg/mL | MIC (Staphylococcus aureus [29]): 2 µg/mL | MIC (Klebsiella pneumoniae [30]): 16 µg/mL | MIC (Klebsiella pneumoniae [31]): 4 µg/mL | MIC (Klebsiella pneumoniae [32]): 8 µg/mL | MIC (Escherichia coli [33]): 4 µg/mL | MIC (Klebsiella pneumoniae [34]): 8 µg/mL | MIC (Klebsiella pneumoniae [35]): 8 µg/mL | MIC (Escherichia coli [36]): 4 µg/mL | MIC (Staphylococcus aureus [37]): 0.5 µg/mL | MIC (Escherichia coli [38]): 4 µg/mL | MIC (Salmonella enterica): 4 µg/mL | MIC (Staphylococcus aureus [39]): 1 µg/mL | MIC (Escherichia coli [40]): 2 µg/mL

CCCCCCCC[N+](C)(C)CC(=O)Nc1ccc(C(=O)/C=C/c2ccc(Cl)cc2)cc1.[Cl-]
MIC (Escherichia coli [1]): 4 µg/mL | MIC (Escherichia coli [2]): 4 µg/mL | MIC (Enterococcus faecalis): 2 µg/mL | MIC (Klebsiella pneumoniae [3]): 8 µg/mL | MIC (Klebsiella pneumoniae [4]): 16 µg/mL | Activity (Escherichia coli [5]): Active | MIC (Klebsiella pneumoniae [6]): 8 µg/mL | MIC (Klebsiella pneumoniae [7]): 16 µg/mL | MIC (Escherichia coli [8]): 16 µg/mL | MIC (Staphylococcus aureus [9]): 2 µg/mL | MIC (Klebsiella pneumoniae [10]): 8 µg/mL | MIC (Escherichia coli [11]): 8 µg/mL | MIC (Staphylococcus aureus [12]): 2 µg/mL | MIC (Escherichia coli [13]): 4 µg/mL | MIC (Staphylococcus aureus [14]): 0.5 µg/mL | Activity (Staphylococcus aureus [15]): Active | Activity (Escherichia coli [16]): Active | MIC (Klebsiella pneumoniae [17]): 8 µg/mL | MIC (Staphylococcus aureus [18]): 1 µg/mL | MIC (Escherichia coli [19]): 8 µg/mL | MIC (Escherichia coli [20]): 16 µg/mL | MIC (Staphylococcus aureus [21]): 1 µg/mL | MIC (Escherichia coli [22]): 16 µg/mL | MIC (Staphylococcus aureus [23]): 2 µg/mL | MIC (Escherichia coli [24]): 4 µg/mL | HC50 at 1 h [25]: > 500 µg/mL | MIC (Klebsiella pneumoniae [26]): 32 µg/mL | Activity (Staphylococcus aureus [27]): Active | MIC (Staphylococcus aureus [28]): 4 µg/mL | MIC (Staphylococcus aureus [29]): 2 µg/mL | MIC (Klebsiella pneumoniae [30]): 16 µg/mL | MIC (Klebsiella pneumoniae [31]): 8 µg/mL | MIC (Klebsiella pneumoniae [32]): 8 µg/mL | MIC (Escherichia coli [33]): 4 µg/mL | MIC (Klebsiella pneumoniae [34]): 8 µg/mL | MIC (Klebsiella pneumoniae [35]): 8 µg/mL | MIC (Escherichia coli [36]): 8 µg/mL | MIC (Staphylococcus aureus [37]): 1 µg/mL | MIC (Escherichia coli [38]): 8 µg/mL | MIC (Salmonella enterica): 8 µg/mL | MIC (Staphylococcus aureus [39]): 0.5 µg/mL | MIC (Escherichia coli [40]): 8 µg/mL
